Laboratory results reported in ChEMBL document CHEMBL2311304, “Design, synthesis and in vitro and in vivo antitumor activities of novel bivalent β-carbolines” (Eur J Med Chem, 2013).

Tests used:
KB = assay: Cytotoxicity against human epidermoid carcinoma of the nasopharynx KB cells assessed as reduction in optical density by MTT assay; type: functional, cell-based
Procedure, shortened: (§1)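 Cells were cultured in RPMI-1640 with 10% (v/v) fetal calf serum, 100 µg ml-1 penicillin and 100 µg ml-1 streptomycin at 37 °C in humidified 5% CO2. Compounds were dissolved in DMSO, with final DMSO at 2% (v/v) or lower. MTT staining was used, with three replicate wells per point. IC50 is the concentration giving a 50% drop in optical density versus untreated cells.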

769-P = assay: Cytotoxicity against human renal carcinoma 769-P cells assessed as reduction in optical density by MTT assay; type: functional, cell-based; procedure, shortened: as §1
SK-OV-3 = assay: Cytotoxicity against human ovary adenocarcinoma SKOV3 cells assessed as reduction in optical density by MTT assay; type: functional, cell-based; conditions: SK-OV-3, Female gonad; procedure, shortened: as §1
A-375 = assay: Cytotoxicity against human malignant melanoma A375 cells assessed as reduction in optical density by MTT assay; type: functional, cell-based; procedure, shortened: as §1
BGC-823 = assay: Cytotoxicity against human gastric carcinoma BGC823 cells assessed as reduction in optical density by MTT assay; type: functional, cell-based; procedure, shortened: as §1
[1] = Antitumor activity in mouse Sarcoma 180 cells inoculated mouse assessed as tumor inhibition rate at one fifth of LD50 concentration once a day for consecutive 7 days by ip; type: functional; design: scale not given: the % may be the effect or the level left
Procedure, shortened: (§2)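 Each tumour line was first grown in mice for 7 days, then harvested. Viable cells (2 × 10^6 per mouse) were injected s.c. into the armpit. Dosing began 24 h later: i.p., about one fifth of LD50, daily for 7 days, 10 female mice per group. […] Body weight was recorded every 3 days. Tumours were excised and weighed on day 21 to give inhibition rate.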

[2] = Antitumor activity in mouse Lewis lung cancer cells inoculated mouse assessed as tumor inhibition rate at one fifth of LD50 concentration once a day for consecutive 7 days by ip; type: functional, Cancer cell lines; design: scale not given: the % may be the effect or the level left; procedure, shortened: as §2
CT26 = assay: Antitumor activity in mouse CT26 colon cancer cells inoculated mouse assessed as tumor inhibition rate at one fifth of LD50 concentration once a day for consecutive 7 days by ip; type: functional; design: scale not given: the % may be the effect or the level left; procedure, shortened: as §2
Mus musculus [3] = assay: Neurotoxicity in C57BL/6 mouse at 1 to 500 mg/kg, ip for 14 days; type: toxicity, organism-based; design: dose 1-500 mg/kg, route intraperitoneal; conditions: in vivo, 336 h
Procedure, shortened: (§3)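 Healthy C57BL/6 mice (9–12 weeks, 18–22 g) were fasted overnight with free access to water. Each received a single i.p. dose of 1.0–500 mg kg-1 in 0.5% CMC-Na, 10 mice per group (5 male, 5 female). Mice were watched continuously for 2 h, intermittently to 24 h, then occasionally to 14 days for tremor, twitch, jumping and supination. At day 14 they were killed and heart, liver and kidneys were examined macroscopically.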

Mus musculus [4] = assay: Toxicity in C57BL/6 mouse assessed as heart damage at 1 to 500 mg/kg, ip for 14 days; type: organism-based; design: dose 1-500 mg/kg, route intraperitoneal; conditions: in vivo, 336 h; procedure, shortened: as §3
Mus musculus [5] = assay: Toxicity in C57BL/6 mouse assessed as maximum weight loss at 40 mg/kg, ip; type: organism-based; design: dose 40 mg/kg, route intraperitoneal; conditions: in vivo
Procedure, shortened: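 Tumor-bearing mice, 10 females per group, were inoculated s.c. in the armpit with 2 × 10^6 viable tumor cells. Compound was given i.p. once daily for 7 consecutive days, starting 24 h after inoculation. […] Body weight was recorded every 3 days until sacrifice on day 21.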

Mus musculus [6] = assay: Toxicity in C57BL/6 mouse assessed as kidney damage at 1 to 500 mg/kg, ip for 14 days; type: organism-based; design: dose 1-500 mg/kg, route intraperitoneal; conditions: in vivo, 336 h; procedure, shortened: as §3
Mus musculus [7] = assay: Toxicity in C57BL/6 mouse assessed as liver damage at 1 to 500 mg/kg, ip for 14 days; type: organism-based; design: dose 1-500 mg/kg, route intraperitoneal; conditions: in vivo, 336 h; procedure, shortened: as §3
H22 = assay: Antitumor activity in mouse H22 liver cancer cells inoculated mouse assessed as tumor inhibition rate at one fifth of LD50 concentration once a day for consecutive 7 days by ip; type: functional; design: scale not given: the % may be the effect or the level left; procedure, shortened: as §2
B16 = assay: Antitumor activity in mouse B16 melanoma cell lines cells inoculated mouse assessed as tumor inhibition rate at one fifth of LD50 concentration once a day for consecutive 7 days by ip; type: functional; design: scale not given: the % may be the effect or the level left; procedure, shortened: as §2

Compound | IC50 (KB) [µM] | IC50 (769-P) [µM] | IC50 (SK-OV-3) [µM] | IC50 (A-375) [µM] | IC50 (BGC-823) [µM] | Activity [1] [%] | Activity [2] [%] | Activity (CT26) [%] | Activity (Mus musculus [3]) | Activity (Mus musculus [4]) | Activity (Mus musculus [5]) [%] | Activity (Mus musculus [6]) | Activity (Mus musculus [7]) | Activity (H22) [%] | Activity (B16) [%]
Cc1nccc2c3ccccc3n(CCCCCCCn3c4ccccc4c4ccnc(C)c43)c12 | > 200 | 51.7 | 96.8 | > 200 | > 200 | – | – | – | – | – | – | – | – | – | –
Cc1nccc2c3ccccc3n(CCCCCCCCCCn3c4ccccc4c4ccnc(C)c43)c12 | > 200 | 16.2 | 8.5 | > 200 | > 200 | – | – | – | – | – | – | – | – | – | –
c1ccc2c(c1)c1ccnc(-c3ccsc3)c1n2CCCCCCn1c2ccccc2c2ccnc(-c3ccsc3)c21 | > 200 | > 200 | > 200 | > 200 | > 200 | – | – | – | – | – | – | – | – | – | –
CCOC(=O)c1cc2c3ccccc3n(CCCCCCCCCn3c4ccccc4c4cc(C(=O)OCC)nc(-c5cc(OC)c(OC)c(OC)c5)c43)c2c(-c2cc(OC)c(OC)c(OC)c2)n1 | > 200 | > 200 | > 200 | > 200 | > 200 | – | – | – | – | – | – | – | – | – | –
Cc1nccc2c3ccccc3n(CCCCn3c4ccccc4c4ccnc(C)c43)c12 | 6.4 | 6.5 | 4.8 | 13.1 | 22.3 | 56.2 | 40.4 | 50.8 | Non-toxic | Non-toxic | 21.5 | Non-toxic | Non-toxic | 42.3 | 29.9
COc1ccc2c3ccnc(C)c3n(CCCCCn3c4cc(OC)ccc4c4ccnc(C)c43)c2c1 | 5 | 81 | 1.7 | < 1.4 | 58.6 | – | – | – | – | – | – | – | – | – | –
CCCCOc1ccc2c3ccnc(C)c3n(CCCCCCn3c4cc(OCCCC)ccc4c4ccnc(C)c43)c2c1 | > 200 | 56 | > 200 | > 200 | > 200 | – | – | – | – | – | – | – | – | – | –
c1cncc(-c2nccc3c4ccccc4n(CCCCn4c5ccccc5c5ccnc(-c6cccnc6)c54)c23)c1 | > 200 | > 200 | 36.8 | 85.3 | > 200 | – | – | – | – | – | – | – | – | – | –
c1ccc2c(c1)c1ccncc1n2CCCCCCCn1c2ccccc2c2ccncc21 | > 200 | 53 | > 200 | > 200 | > 200 | – | – | – | – | – | – | – | – | – | –
c1ccc2c(c1)c1ccncc1n2CCCCn1c2ccccc2c2ccncc21 | > 200 | – | > 200 | > 200 | 59.7 | – | 34.2 | 39.7 | Non-toxic | Non-toxic | 14.5 | Non-toxic | Non-toxic | – | –
c1ccc2c(c1)c1ccncc1n2CCCCCCCCn1c2ccccc2c2ccncc21 | > 200 | > 200 | 33.5 | > 200 | > 200 | – | – | – | – | – | – | – | – | – | –
COc1ccc2c3ccnc(C)c3n(CCCCCCCn3c4cc(OC)ccc4c4ccnc(C)c43)c2c1 | 38.6 | 114 | 10.2 | 113 | 104 | – | – | – | – | – | – | – | – | – | –
CCCCOc1ccc2c3ccnc(C)c3n(CCCCn3c4cc(OCCCC)ccc4c4ccnc(C)c43)c2c1 | 6.8 | > 200 | 5.5 | 3.8 | 8.5 | – | – | – | – | – | – | – | – | – | –
COc1ccc2c3ccnc(C)c3n(CCCCCCn3c4cc(OC)ccc4c4ccnc(C)c43)c2c1 | 155 | > 200 | 11.7 | 35.3 | > 200 | – | – | – | – | – | – | – | – | – | –
Cc1nccc2c3ccccc3n(CCCn3c4ccccc4c4ccnc(C)c43)c12 | 160 | 145 | 26.4 | 69.5 | > 200 | – | – | – | – | – | – | – | – | – | –
CC(C)c1nccc2c3ccccc3n(CCCCCCCCCCn3c4ccccc4c4ccnc(C(C)C)c43)c12 | > 200 | 4.6 | > 200 | 19.6 | > 200 | – | – | – | – | – | – | – | – | – | –
